Results from ChEMBL document CHEMBL1144439, “A novel class of in vivo active anticancer agents: achiral seco-amino- and seco-hydroxycyclopropylbenz[e]indolone (seco-CBI) analogues of the duocarmycins and CC-1065” (J Med Chem, 2005).

Experiments:
[1] = The concentration required for inhibiting the growth of the murine B16-F0 melanoma cells by 50%; assay type: functional; conditions: Mus musculus, B16F0
Summary of the method: (§1)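 MTT growth inhibition in murine lines grown in DMEM with 10% FBS, HEPES, glutamine, pen/strep at 37 °C, 5% CO2. Seeded 80 000 cells/well, continuous drug exposure (DMSO stock diluted in DMEM) for 72 h, quadruplicate wells per concentration. MTT added for 4 h, formazan dissolved in acid 2-propanol, read at 570 nm (reference 630 nm). IC50 extrapolated from averaged absorbance curves.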

[2] = tested on: L1210; assay: The concentration required for inhibiting the growth of the murine L1210 leukemia cells by 50%; assay type: functional, cell-based; conditions: Mus musculus; summary of the method: as §1
[3] = tested on: K562; assay: Concentration required to kill 50% of human K-562 leukemia cells; assay type: functional
Summary of the method: (§2)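 NCI 60-cell-line human tumour panel. Continuous 48 h drug exposure, then sulforhodamine B assay for cell viability. […] GI50 and TGI are generated from the same curves.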

[4] = tested on: SK-MEL-5; assay: Concentration required to kill 50% of human SK-MEL-5 melanoma cells; assay type: functional; summary of the method: as §2
[5] = tested on: HOP-62; assay: Concentration required to kill 50% of human HOP-62 non-small cell lung cancer cells; assay type: functional; summary of the method: as §2
[6] = tested on: LOX IMVI; assay: Concentration required to kill 50% of human LOX IMVI melanoma cells; assay type: functional; summary of the method: as §2
[7] = tested on: NCI-H322M; assay: Concentration required to kill 50% of human NCI-H322M non-small cell lung cancer cells; assay type: functional; summary of the method: as §2
[8] = tested on: ACHN; assay: Concentration required to kill 50% of human ACHN renal cancer cells; assay type: functional; summary of the method: as §2
[9] = Concentration required to kill 50% of human T-47D breast cancer cells; assay type: functional, Cancer cell lines
Summary of the method: (§3)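 NCI 60-cell human cancer panel run at the National Cancer Institute. Cells exposed to compound for 48 h, with a sulforhodamine B read-out.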

[10] = tested on: BT-549; assay: Concentration required to kill 50% of human BT-549 breast cancer cells; assay type: functional; summary of the method: as §2
[11] = tested on: COLO 205; assay: Concentration required to kill 50% of human COLO 205 colon cancer cells; assay type: functional; summary of the method: as §2
[12] = tested on: OVCAR-3; assay: Concentration required to kill 50% of human OVCAR-3 ovarian cancer cells; assay type: functional; summary of the method: as §2
[13] = tested on: CAKI-1; assay: Concentration required to kill 50% of human CAKI-1 renal cancer cells; assay type: functional; summary of the method: as §2
[14] = tested on: SF-539; assay: Concentration required to kill 50% of human SF-539 CNS cancer cells; assay type: functional; summary of the method: as §2
[15] = tested on: A549; assay: Concentration required to kill 50% of human A549/ATCC non-small cell lung cancer cells; assay type: functional; summary of the method: as §2
[16] = tested on: PC-3; assay: Concentration required to kill 50% of human PC-3 prostate cancer cells; assay type: functional; summary of the method: as §2
[17] = tested on: HL-60; assay: Concentration required to kill 50% of human HL-60 leukemia cells; assay type: functional; summary of the method: as §2
[18] = tested on: SK-MEL-28; assay: Concentration required to kill 50% of human SK-MEL-28 melanoma cells; assay type: functional; summary of the method: as §2
[19] = tested on: NCI/ADR-RES; assay: Concentration required to kill 50% of human NCI/ADR-RES breast cancer cells; assay type: functional; summary of the method: as §2
[20] = tested on: Malme-3M; assay: Concentration required to kill 50% of human MALME-3M melanoma cells; assay type: functional; summary of the method: as §2
[21] = tested on: SN12C; assay: Concentration required to kill 50% of human SN12C renal cancer cells; assay type: functional; summary of the method: as §2
[22] = tested on: MDA-N; assay: Concentration required to kill 50% of human MDA-N breast cancer cells; assay type: functional; summary of the method: as §2
[23] = tested on: HCT-15; assay: Concentration required to kill 50% of human HCT-15 colon cancer cells; assay type: functional; summary of the method: as §2
[24] = tested on: MDA-MB-231; assay: Concentration required to kill 50% of human MDA-MB-231/ATCC breast cancer cells; assay type: functional; summary of the method: as §2
[25] = tested on: NCI-H226; assay: Concentration required to kill 50% of human NCI-H226 non-small cell lung cancer cells; assay type: functional; summary of the method: as §2
[26] = tested on: UACC-62; assay: Concentration required to kill 50% of human UACC-62 melanoma cells; assay type: functional; summary of the method: as §3
[27] = tested on: DU-145; assay: Concentration required to kill 50% of human DU-145 prostate cancer cells; assay type: functional; summary of the method: as §2
[28] = tested on: KM12; assay: Concentration required to kill 50% of human KM12 colon cancer cells; assay type: functional; summary of the method: as §2
[29] = tested on: NCI-H522; assay: Concentration required to kill 50% of human NCI-H522 non-small cell lung cancer cells; assay type: functional; summary of the method: as §2
[30] = tested on: SNB-75; assay: Concentration required to kill 50% of human SNB-75 CNS cancer cells; assay type: functional; summary of the method: as §2
[31] = tested on: Hs-578T; assay: Concentration required to kill 50% of human Hs 578.T breast cancer cells; assay type: functional; summary of the method: as §2
[32] = tested on: IGROV-1; assay: Concentration required to kill 50% of human IGROV1 ovarian cancer cells; assay type: functional; summary of the method: as §2
[33] = tested on: UO-31; assay: Concentration required to kill 50% of human UO-31 renal cancer cells; assay type: functional; summary of the method: as §3
[34] = tested on: SF-268; assay: Concentration required to kill 50% of human SF-268 CNS cancer cells; assay type: functional; summary of the method: as §2
[35] = tested on: HOP-92; assay: Concentration required to kill 50% of human HOP-92 non-small cell lung cancer cells; assay type: functional; summary of the method: as §2
[36] = tested on: OVCAR-8; assay: Concentration required to kill 50% of human OVCAR-8 ovarian cancer cells; assay type: functional; summary of the method: as §2
[37] = tested on: OVCAR-4; assay: Concentration required to kill 50% of human OVCAR-4 ovarian cancer cells; assay type: functional; summary of the method: as §2
[38] = tested on: NCI-H23; assay: Concentration required to kill 50% of human NCI-H23 non-small cell lung cancer cells; assay type: functional; summary of the method: as §2
[39] = tested on: MCF7S; assay: Concentration required to kill 50% of human MCF-7 breast cancer cells; assay type: functional; summary of the method: as §2
[40] = tested on: HT-29; assay: Concentration required to kill 50% of human HT-29 colon cancer cells; assay type: functional; summary of the method: as §2
[41] = tested on: NCI-H460; assay: Concentration required to kill 50% of human NCI-H460 non-small cell lung cancer cells; assay type: functional; summary of the method: as §2
[42] = tested on: A498; assay: Concentration required to kill 50% of human A-498 renal cancer cells; assay type: functional; summary of the method: as §2
[43] = tested on: 786-0; assay: Concentration required to kill 50% of human 786-0 renal cancer cells; assay type: functional; summary of the method: as §2
[44] = tested on: EKVX; assay: Concentration required to kill 50% of human EKVX non-small cell lung cancer cells; assay type: functional; summary of the method: as §2
[45] = Concentration required to kill 50% of human RPMI-8226 leukemia cells; assay type: functional; summary of the method: as §2
[46] = tested on: SK-OV-3; assay: Concentration required to kill 50% of human SK-OV-3 ovarian cancer cells; assay type: functional; summary of the method: as §2
[47] = tested on: K562; assay: The concentration required for inhibiting the growth of the human K562 chronic myeloid leukemia cells by 50%; assay type: functional, cell-based
Summary of the method: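 Drug exposure was […] in the dark, then cells were washed and plated at 10⁴ cells/well, eight wells per sample, and incubated 4 days. MTT was added for 5 h, formazan dissolved in DMSO and read at 550 nm.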

[48] = tested on: SW-620; assay: Concentration required to kill 50% of human SW-620 colon cancer cells; assay type: functional; summary of the method: as §2
[49] = tested on: SK-MEL-2; assay: Concentration required to kill 50% of human SK-MEL-2 melanoma cells; assay type: functional; summary of the method: as §2
[50] = tested on: RXF 393; assay: Concentration required to kill 50% of human RXF 393 renal cancer cells; assay type: functional; summary of the method: as §2
[51] = tested on: OVCAR-5; assay: Concentration required to kill 50% of human OVCAR-5 ovarian cancer cells; assay type: functional; summary of the method: as §2
[52] = tested on: MOLT-4; assay: Concentration required to kill 50% of human MOLT-4 leukemia cells; assay type: functional; summary of the method: as §2
[53] = tested on: TK-10; assay: Concentration required to kill 50% of human TK-10 renal cancer cells; assay type: functional; summary of the method: as §3
[54] = Concentration required to kill 50% of human U-251 CNS cancer cells; assay type: functional; summary of the method: as §3
[55] = tested on: SNB-19; assay: Concentration required to kill 50% of human SNB-19 CNS cancer cells; assay type: functional; summary of the method: as §2
[56] = tested on: HCT-116; assay: Concentration required to kill 50% of human HCT116 colon cancer cells; assay type: functional; summary of the method: as §2
[57] = tested on: SF-295; assay: Concentration required to kill 50% of human SF-295 CNS cancer cells; assay type: functional; summary of the method: as §2
[58] = tested on: HCC 2998; assay: Concentration required to kill 50% of human HCC2998 colon cancer cells; assay type: functional; summary of the method: as §2

COc1cc2cc(C(=O)Nc3cc(N)c4ccccc4c3CCOC(C)=O)[nH]c2c(OC)c1OC
IC50 [1]: 54000 nM
IC50 [2]: 53000 nM

COc1cc2cc(C(=O)Nc3cc(N)c4ccccc4c3CCO)[nH]c2c(OC)c1OC
IC50 [1]: 60000 nM
IC50 [2]: 41000 nM

COc1cc2cc(C(=O)Nc3cc(N)c4ccccc4c3CCCl)[nH]c2c(OC)c1OC [CENTANAMYCIN]
Log 10 LC50 [3]: >-4.3
Log 10 LC50 [4]: -4.85
Log 10 LC50 [5]: >-4.3
Log 10 LC50 [6]: -4.75
Log 10 LC50 [7]: >-4.3
Log 10 LC50 [8]: >-4.3
Log 10 LC50 [9]: >-4.3
Log 10 LC50 [10]: -5.76
Log 10 LC50 [11]: -4.69
Log 10 LC50 [12]: >-4.3
Log 10 LC50 [13]: >-4.3
Log 10 LC50 [14]: >-4.3
Log 10 LC50 [15]: >-4.3
Log 10 LC50 [16]: -4.81
Log 10 LC50 [17]: >-4.3
Log 10 LC50 [18]: >-4.3
Log 10 LC50 [19]: -4.33
Log 10 LC50 [20]: >-4.3
Log 10 LC50 [21]: -5.65
Log 10 LC50 [22]: >-4.3
Log 10 LC50 [23]: >-4.3
Log 10 LC50 [24]: -4.58
Log 10 LC50 [25]: >-4.3
Log 10 LC50 [26]: -6.49
Log 10 LC50 [27]: >-4.3
Log 10 LC50 [28]: >-4.3
Log 10 LC50 [29]: -5.53
Log 10 LC50 [30]: -5.78
Log 10 LC50 [31]: >-4.3
Log 10 LC50 [32]: >-4.3
Log 10 LC50 [33]: >-4.3
Log 10 LC50 [34]: >-4.3
Log 10 LC50 [35]: -4.42
IC50 [1]: 150 nM
Log 10 LC50 [36]: -4.69
Log 10 LC50 [37]: >-4.3
Log 10 LC50 [38]: -5.07
Log 10 LC50 [39]: -4.54
Log 10 LC50 [40]: -4.41
Log 10 LC50 [41]: -4.81
Log 10 LC50 [42]: >-4.3
Log 10 LC50 [43]: -4.58
Log 10 LC50 [44]: -4.73
Log 10 LC50 [45]: >-4.3
IC50 [2]: 180 nM
Log 10 LC50 [46]: >-4.3
IC50 [47]: 45 nM
Log 10 LC50 [48]: >-4.3
Log 10 LC50 [49]: -6.74
Log 10 LC50 [50]: -6.86
Log 10 LC50 [51]: -4.43
Log 10 LC50 [52]: >-4.3
Log 10 LC50 [53]: -4.33
Log 10 LC50 [54]: -5.21
Log 10 LC50 [55]: >-4.3
Log 10 LC50 [56]: -4.67
Log 10 LC50 [57]: >-4.3
Log 10 LC50 [58]: -6.65

COc1cc2cc(C(=O)N3CC(CCl)c4c3cc(O)c3ccccc43)[nH]c2c(OC)c1OC (stereo not given)
IC50 [1]: 78 nM
IC50 [2]: 8.4 nM
IC50 [47]: 28 nM

COc1ccc2[nH]c(C(=O)Nc3cc(N)c4ccccc4c3CCCl)cc2c1
IC50 [1]: 260 nM
IC50 [2]: 390 nM

COc1cc2cc(C(=O)Nc3cc(OCc4ccccc4)c4ccccc4c3CCCl)[nH]c2c(OC)c1OC
IC50 [1]: > 100000 nM
IC50 [2]: 51000 nM

COc1cc2cc(C(=O)Nc3cc(NCc4ccccc4)c4ccccc4c3CCCl)[nH]c2c(OC)c1OC
IC50 [1]: 5400 nM
